Results from ChEMBL document CHEMBL4837214, “Design, synthesis, and biological evaluation of novel tetrahydroprotoberberine derivatives to reduce SREBPs expression for the treatment of hyperlipidemia” (Eur J Med Chem, 2021).
The source made the active and inactive calls. No cut-off for these calls is given here.

Key:
[1] = biological target: T1, Sterol regulatory element-binding protein 1 (Homo sapiens) (UniProt P36956); assay: Induction of SREBP degradation in human HepG2 cells at 10 uM preincubated with cycloheximide for 1 hr followed by compound additon by Western blot analysis; format: cell-based
T1 sequence (whole entry): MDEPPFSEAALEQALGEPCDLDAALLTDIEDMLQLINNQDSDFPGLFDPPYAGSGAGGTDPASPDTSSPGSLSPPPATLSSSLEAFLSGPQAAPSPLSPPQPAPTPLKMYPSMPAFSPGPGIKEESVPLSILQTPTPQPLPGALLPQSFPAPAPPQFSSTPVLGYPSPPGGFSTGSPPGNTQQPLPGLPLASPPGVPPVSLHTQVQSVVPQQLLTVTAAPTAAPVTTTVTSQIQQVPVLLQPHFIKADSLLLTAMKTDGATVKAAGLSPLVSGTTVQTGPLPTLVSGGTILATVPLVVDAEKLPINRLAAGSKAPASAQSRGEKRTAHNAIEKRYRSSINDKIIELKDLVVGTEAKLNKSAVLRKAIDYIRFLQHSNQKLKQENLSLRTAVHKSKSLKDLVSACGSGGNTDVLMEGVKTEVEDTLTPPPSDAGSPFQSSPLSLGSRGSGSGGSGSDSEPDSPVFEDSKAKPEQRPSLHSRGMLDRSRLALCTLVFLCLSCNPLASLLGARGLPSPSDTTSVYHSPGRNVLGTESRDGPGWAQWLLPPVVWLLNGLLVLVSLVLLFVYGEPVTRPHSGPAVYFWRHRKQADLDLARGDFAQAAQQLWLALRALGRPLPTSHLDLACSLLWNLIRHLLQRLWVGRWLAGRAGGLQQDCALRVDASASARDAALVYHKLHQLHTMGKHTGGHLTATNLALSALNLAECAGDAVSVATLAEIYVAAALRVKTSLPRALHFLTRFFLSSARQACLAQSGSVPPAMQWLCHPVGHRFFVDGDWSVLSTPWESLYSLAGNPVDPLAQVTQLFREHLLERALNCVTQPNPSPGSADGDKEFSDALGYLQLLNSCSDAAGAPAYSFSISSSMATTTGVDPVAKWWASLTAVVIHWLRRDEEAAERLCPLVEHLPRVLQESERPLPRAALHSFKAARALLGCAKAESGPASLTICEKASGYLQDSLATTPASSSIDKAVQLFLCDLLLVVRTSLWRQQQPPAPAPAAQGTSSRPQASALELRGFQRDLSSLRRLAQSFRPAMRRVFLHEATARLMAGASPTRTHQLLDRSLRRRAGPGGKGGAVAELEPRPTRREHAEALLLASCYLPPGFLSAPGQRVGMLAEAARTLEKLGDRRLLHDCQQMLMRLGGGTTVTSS
How it was run: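 HepG2 cells pretreated 1 h with cycloheximide at […]. Medium then switched to cycloheximide plus vehicle or compound at […] for varying times. SREBP decay rate followed by Western blot of lysates.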

HepG2 [2] = assay: Down regulation of intracellular TC level in human HepG2 cells at 10 uM measured after 24 hrs; format: functional, cell-based
How it was run: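 HepG2 cells grown in six-well plates and exposed 24 h to compound at […]. Cells collected in PBS and sonicated (5 s on, 10 s off, 60 s total). Total cholesterol or triglyceride measured with a colorimetric determination kit.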

HepG2 [3] = assay: Down regulation of precursor and mature forms of SREBP-1 protein expression in human HepG2 cells after 24 hrs by Western blotting analysis; format: functional, cell-based; conditions: dose 5-80 µM
How it was run: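 HepG2 cells treated 24 h at the indicated doses and lysed in RIPA buffer with protease inhibitors; protein quantified by BCA. Lysates run on 10% SDS-PAGE and blotted to nitrocellulose. After 5% milk block, primary antibody applied overnight at 4 °C and secondary 1 h at room temperature. β-actin served as loading reference.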

HepG2 [4] = assay: Down regulation of SCD gene expression in human HepG2 cells by qRT-PCR analysis; format: functional, cell-based
[5] = biological target: T1, Sterol regulatory element-binding protein 1 (Homo sapiens); assay: Induction of SREBP degradation in human HepG2 cells at 10 uM preincubated with MG-132 for 1 hr followed by compound additon and measured after 4 hrs by Western blot analysis; format: cell-based
How it was run: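 HepG2 cells pretreated 1 h with MG-132 at […]. Medium then switched to MG-132 plus vehicle or compound at […] for 4 h. SREBPs detected in lysates by Western blot.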

[6] = biological target: T1, Sterol regulatory element-binding protein 1 (Homo sapiens); assay: Induction of SREBP degradation expressed in human HEK293T cells assessed as increase in SREBP ubiquitination at 10 uM after 24 hrs by Western blot analysis; format: cell-based
How it was run: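 293T cells seeded at 3×10⁶ per dish and transfected next day with flag-SREBP1 or flag-SREBP2 plus HA-ubiquitin. On day 2 medium replaced with DMSO or compound. On day 3 cells lysed in IP buffer and cleared at 12,000 rpm, 4 °C. Supernatant immunoprecipitated overnight at 4 °C with flag antibody or IgG. Ubiquitylated SREBPs detected by Western blot.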

[7] = Cmax in Sprague-Dawley rat at 10 mg/kg, po measured upto 24 hrs by LC-MS/MS analysis; format: ADME, organism-based; set-up: route oral, dose 10 mg/kg, time <=24; conditions: in vivo
How it was run: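 Six SD rats split into two groups of three, dosed 1 mg/kg IV or 10 mg/kg orally. IV blood drawn at 2, 5, 15, 30 min and 1, 2, 4, 6, 8, 12 h. Oral blood drawn at 5, 15, 30 min and 1, 2, 4, 6, 8, 12, 24 h. Serum drug measured by LC/MS/MS. Parameters are the average of three runs.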

[8] = AUC (0 to infinity) in Sprague-Dawley rat at 10 mg/kg, po measured upto 24 hrs by LC-MS/MS analysis; format: ADME, organism-based; set-up: route oral, dose 10 mg/kg, time <=24; conditions: in vivo
How it was run: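 Six SD rats split into two groups (n=3 each), dosed once either intravenously at 1 mg/kg or orally at 10 mg/kg. Blood sampled at 2 min–12 h after IV dosing and at 5 min–24 h after oral dosing. Serum drug level measured by LC/MS/MS. AUC0-∞ is the mean of three runs.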

Mus musculus [9] = assay: Hypolipidemic activity in high fat diet-fed C57BL/6J mouse assessed as reduction in epididymal fat/body weight ratio at 170 to 340 mg/kg/day, po administered for 6 weeks; format: functional, organism-based; conditions: dose 170-340 mg/kg/day
How it was run: (§1)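 Male C57BL/6J mice, six weeks old, fed a 45%-fat diet (HFD) for 15 weeks; chow-fed mice served as controls. Obese mice were randomized to vehicle (0.1% w/v CMC-Na) or 170 or 340 mg/kg, gavaged daily for 6 weeks while diet continued. Body weight, food intake, organ weights, serum lipids, tissue histology (H&E, Oil red O), liver SREBP blots and liver qPCR followed.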

Mus musculus [10] = assay: Hypolipidemic activity in high fat diet-fed C57BL/6J mouse assessed as increase in brown fat/body weight ratio at 340 mg/kg/day, po administered for 6 weeks; format: functional, organism-based; how it was run: as §1
[11] = Toxicity in high fat diet-induced C57BL/6J mouse assessed as change in lung morphology at 170 to 340 mg/kg, po administered for 6 weeks by H and E staining-based assay; format: organism-based; conditions: in vivo, 1008 h, dose 170-340 mg/kg; how it was run: as §1
Mus musculus [12] = assay: Hypolipidemic activity in high fat diet-induced C57BL/6J mouse assessed as reduction in cell size of WAT at 170 to 340 mg/kg, po administered daily for 6 weeks by H and E staining based assay; format: functional, organism-based; conditions: dose 170-340 mg/kg; how it was run: as §1

In the case of COc1ccc2c(c1OCC1CCCCC1)CN1CCc3cc4c(cc3C1C2)OCO4 (configuration not stated), the Activity [1] was “Active”, the Activity (HepG2 [2]) was “Active” and the Activity (HepG2 [3]) was “Dose-Dependent Effect”. The Activity (HepG2 [4]) was “Active”, the Activity [5] was “inactive” and the Activity [6] was “Active”. The Cmax [7] was 0.428 µg/mL, the AUC [8] was 4.29 µg·h/mL and the Activity (Mus musculus [9]) was “Active”. The Activity (Mus musculus [10]) was “Active”, the Activity [11] was “Non-Toxic” and the Activity (Mus musculus [12]) was “Active”.
